Data: BindingDB's records for doi:10.1016/j.bmcl.2007.03.055 (Pharmacopeia Drug Discovery, 2007)

Molecular target: Amyloid-beta precursor protein (Homo sapiens, UniProt P05067)
Experiment: Inhibition of gamma-secretase
Summary of the method: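 Membrane preparation (5.0 µg total protein, in 20 mM Hepes pH 5.0, 5 mM EDTA) incubated 2 h at 37 °C with compound serially diluted in DMSO then in start buffer (Hepes pH 7.5, 5 mM EDTA); 2% DMSO final. Quenched with Tris/NaCl/BSA/Triton mix carrying biotin-W02 and Europium-labelled G2-10 (both Aβ40-specific) plus allophycocyanin-streptavidin. Signal developed 2–16 h at room temperature; HTRF at 665 nm. IC50 as mean of ≥2 determinations.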

Amyloid-beta precursor protein, sequence (P05067 whole entry): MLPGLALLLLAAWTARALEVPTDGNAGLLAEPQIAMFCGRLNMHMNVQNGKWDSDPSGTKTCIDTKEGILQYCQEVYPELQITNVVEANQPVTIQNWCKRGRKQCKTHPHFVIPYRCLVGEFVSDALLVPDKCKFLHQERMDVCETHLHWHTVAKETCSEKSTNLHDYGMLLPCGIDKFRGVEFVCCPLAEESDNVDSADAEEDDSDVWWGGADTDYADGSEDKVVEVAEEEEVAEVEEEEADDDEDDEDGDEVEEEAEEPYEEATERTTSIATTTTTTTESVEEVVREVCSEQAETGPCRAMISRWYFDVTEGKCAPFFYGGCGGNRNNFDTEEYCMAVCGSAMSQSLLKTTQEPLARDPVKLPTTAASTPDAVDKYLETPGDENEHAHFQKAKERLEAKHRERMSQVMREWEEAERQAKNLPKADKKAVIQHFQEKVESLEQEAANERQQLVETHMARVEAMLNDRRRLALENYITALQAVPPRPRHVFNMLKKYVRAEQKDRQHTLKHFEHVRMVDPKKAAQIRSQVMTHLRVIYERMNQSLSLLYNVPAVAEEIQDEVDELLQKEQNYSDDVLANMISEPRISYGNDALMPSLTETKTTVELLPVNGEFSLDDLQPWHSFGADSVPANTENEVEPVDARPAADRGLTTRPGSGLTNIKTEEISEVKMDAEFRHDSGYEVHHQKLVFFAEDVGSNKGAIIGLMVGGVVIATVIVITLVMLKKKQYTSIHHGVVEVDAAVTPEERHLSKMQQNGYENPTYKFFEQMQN

Row | SMILES | IC50 [nM]
1 | CN1CCCC1CCNC(=O)OC[C@H]1CC[C@@H](c2ccccc2)N1S(=O)(=O)c1ccc(Cl)cc1 (stereo partly drawn) [((2R,5S)-1-(4-chlorophenylsulfonyl)-5-phenylpyrrolidin-2-yl)methyl 2-(1-methylpyrrolidin-2-yl)ethylcarbamate] | 600
2 | O=C(NCCCn1ccnc1)OCCC1CCc2ccccc2N1S(=O)(=O)c1ccc(Cl)cc1 (stereo unspecified) [2-(1-(4-chlorophenylsulfonyl)-1,2,3,4-tetrahydroquinolin-2-yl)ethyl 3-(1H-imidazol-1-yl)propylcarbamate] | 280

Second part, the molecule after the results:

Row | IC50 [nM] | SMILES
3 | 220 | CN1CCCC1CCNC(=O)OCCCC1CCc2ccccc2N1S(=O)(=O)c1ccc(Cl)cc1 (stereo unspecified) [3-(1-(4-chlorophenylsulfonyl)-1,2,3,4-tetrahydroquinolin-2-yl)propyl 2-(1-methylpyrrolidin-2-yl)ethylcarbamate]
4 | 86 | O=C(NCCCn1ccnc1)OCCCC1CCc2ccccc2N1S(=O)(=O)c1ccc(Cl)cc1 (stereo unspecified) [3-(1-(4-chlorophenylsulfonyl)-1,2,3,4-tetrahydroquinolin-2-yl)propyl 3-(1H-imidazol-1-yl)propylcarbamate]
5 | 540 | O=C(OC[C@H]1CC[C@@H](c2ccccc2)N1S(=O)(=O)c1ccc(Cl)cc1)N1CCN(CCO)CC1 [((2R,5S)-1-(4-chlorophenylsulfonyl)-5-phenylpyrrolidin-2-yl)methyl 4-(2-hydroxyethyl)piperazine-1-carboxylate]
6 | 180 | O=C(OCCCC1CCc2ccccc2N1S(=O)(=O)c1ccc(Cl)cc1)N1CCN(C2CCCCC2)CC1 (stereo unspecified) [3-(1-(4-chlorophenylsulfonyl)-1,2,3,4-tetrahydroquinolin-2-yl)propyl 4-cyclohexylpiperazine-1-carboxylate]
